Assay results taken from ChEMBL document CHEMBL1135537, “Design, synthesis, and biological evaluation of indolequinone phosphoramidate prodrugs targeted to DT-diaphorase” (2002).

Legend:
A549 = assay: Growth inhibitory activity against A549 human solid tumor cell line using MTT assay; assay type: functional
How it was run: (§1)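 MTT assay. Cells were seeded at (1-2) × 10^4 per well and left to attach for 24 h. Compound was taken up in DMSO and serially diluted in medium, keeping final DMSO at 1% or less, then exposed for 72 h. MTT was added for 4–5 h, formazan was dissolved in DMSO, and absorbance was read at 570 nm. GI50 was taken from percent-of-control versus concentration plots; each compound was assayed twice and the results averaged.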

MIA PaCa-2 = assay: Growth inhibitory activity against PaCa-2 human solid tumor cell line using MTT assay; assay type: functional; how it was run: as §1
[1] = Selectivity ratio of LC99 of BE to LC99 of HT-29; assay type: functional
How it was run: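 Ratio of the BE LC99 to the HT-29 LC99, both from a 2 h clonogenic exposure in serum-free MEM/HEPES with 1% ethanol vehicle. Colonies of ≥50 cells were counted after 10 days, and LC99 was taken from log surviving fraction versus concentration plots.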

UMUC3 = assay: Growth inhibitory activity against UMUC3 human solid tumor cell line using MTT assay; assay type: functional; how it was run: as §1
MDA-MB-231 = assay: Growth inhibitory activity against human MDA-231 cell line using MTT assay.; assay type: functional; how it was run: as §1
HT-29 [2] = assay: Growth inhibitory activity against HT-29 human solid tumor cell line using MTT assay; assay type: functional; how it was run: as §1
A498 = assay: Growth inhibitory activity against A498-2LM human solid tumor cell line using MTT assay; assay type: functional; how it was run: as §1
PC-3 = assay: Growth inhibitory activity against human PC-3 cell line using MTT assay.; assay type: functional; how it was run: as §1
BE = assay: Inhibitory concentration that reduces clonogenic survival by 2 log units (99%) 2-hour after drug treatment in BE human colon carcinoma cell line.; assay type: functional
How it was run: (§2)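 Clonogenic assay. Exponentially growing cells at 1–1.2 × 10^5 cells/mL in serum-free MEM with 0.02 M HEPES were exposed for 2 h at 37 °C, 5% CO2, to five final concentrations. Ethanol was the vehicle at 1% final, with an ethanol-only control. Cells were then rinsed, plated at 2–3 densities in five replicates and grown 10 days. Crystal-violet-stained colonies of ≥50 cells were counted, and LC99 was read from log surviving fraction versus concentration. Runs were done at least twice and averaged.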

[3] = target: NAD(P)H dehydrogenase [quinone] 1 (Homo sapiens) (UniProt P15559); assay: Kinetic parameter Kcat was reported against DT-diaphorase
How it was run: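 Recombinant purified human DTD in Tris buffer (0.05 M, pH 7.6) with dithiothreitol (0.01 mM), NADH (1 mM), cytochrome c (55 μM) and varied indolequinone in DMSO. Run at 25 °C, started with enzyme, in triplicate. Cytochrome c reduction was followed at 550 nm, with no-enzyme background rates. kcat came from Hanes plots of initial linear rates (ε 1.85 × 10^4 M-1 cm-1). Values average ≥2 experiments.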

HT-29 [4] = assay: Inhibitory concentration that reduces clonogenic survival by 2 log units (99%) 2-hour after drug treatment in HT-29 human colon carcinoma cell line.; assay type: functional; how it was run: as §2

Chain of NAD(P)H dehydrogenase [quinone] 1 (Homo sapiens) (P15559 whole entry): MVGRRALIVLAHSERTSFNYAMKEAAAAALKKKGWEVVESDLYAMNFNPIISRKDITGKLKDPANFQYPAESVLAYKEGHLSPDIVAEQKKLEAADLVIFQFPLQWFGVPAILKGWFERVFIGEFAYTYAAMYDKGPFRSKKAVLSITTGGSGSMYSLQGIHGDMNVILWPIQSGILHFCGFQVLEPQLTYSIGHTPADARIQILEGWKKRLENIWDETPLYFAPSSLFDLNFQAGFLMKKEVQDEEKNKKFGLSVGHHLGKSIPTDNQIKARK

SMILES: COC1=CC(=O)c2c(c(COC(C)=O)cn2C)C1=O
- GI50 (A549): 440 nM
- GI50 (MIA PaCa-2): 4 nM
- Selectivity [1]: 10
- GI50 (UMUC3): 7 nM
- GI50 (MDA-MB-231): 250 nM
- GI50 (HT-29 [2]): 3 nM
- GI50 (A498): 37 nM
- GI50 (PC-3): 5 nM
- LC99 (BE): 5.3 µM
- k cat [3]: 4 s⁻¹
- LC99 (HT-29 [4]): 0.54 µM

SMILES: COC1=CC(=O)c2c(cc(COP(N)(=O)N(CCCl)CCCl)n2C)C1=O (stereo unspecified)
- GI50 (A549): 22 nM
- GI50 (MIA PaCa-2): 31 nM
- Selectivity [1]: 69
- GI50 (UMUC3): 10 nM
- GI50 (MDA-MB-231): 870 nM
- GI50 (HT-29 [2]): 210 nM
- GI50 (A498): 980 nM
- GI50 (PC-3): 260 nM
- LC99 (BE): 7.6 µM
- k cat [3]: 2.6 s⁻¹
- LC99 (HT-29 [4]): 0.11 µM

SMILES: COC1=CC(=O)c2c(c(COP(N)(=O)N(CCBr)CCBr)cn2C)C1=O (stereo unspecified)
- GI50 (A549): 400 nM
- GI50 (MIA PaCa-2): 220 nM
- Selectivity [1]: 2
- GI50 (UMUC3): 10 nM
- GI50 (MDA-MB-231): 190 nM
- GI50 (HT-29 [2]): 240 nM
- GI50 (A498): 1000 nM
- GI50 (PC-3): 650 nM
- LC99 (BE): 0.47 µM
- LC99 (HT-29 [4]): 0.24 µM

SMILES: CC1=CC(=O)c2ccccc2C1=O
- k cat [3]: 960 s⁻¹

SMILES: COC1=CC(=O)c2c(cc(COP(N)(=O)N(CCBr)CCBr)n2C)C1=O (stereo unspecified)
- GI50 (A549): 3 nM
- GI50 (MIA PaCa-2): 15 nM
- Selectivity [1]: 65
- GI50 (UMUC3): 2 nM
- GI50 (MDA-MB-231): 1600 nM
- GI50 (HT-29 [2]): 61 nM
- GI50 (A498): 200 nM
- GI50 (PC-3): 490 nM
- LC99 (BE): 4.2 µM
- k cat [3]: 1.6 s⁻¹
- LC99 (HT-29 [4]): 0.077 µM

SMILES: COC1=CC(=O)c2c(c(CO)cn2C)C1=O
- k cat [3]: 136 s⁻¹

SMILES: COC1=CC(=O)c2c(c(COP(=O)(N(C)CCBr)N(C)CCBr)cn2C)C1=O
- GI50 (A549): 23 nM
- GI50 (MIA PaCa-2): 25 nM
- Selectivity [1]: 2
- GI50 (UMUC3): 2 nM
- GI50 (MDA-MB-231): 40 nM
- GI50 (HT-29 [2]): 65 nM
- GI50 (A498): 340 nM
- GI50 (PC-3): 66 nM
- LC99 (BE): 0.14 µM
- LC99 (HT-29 [4]): 0.07 µM

SMILES: COC1=CC(=O)c2c(cc(COC(C)=O)n2C)C1=O
- GI50 (A549): 26000 nM
- GI50 (MIA PaCa-2): 35000 nM
- GI50 (UMUC3): 9600 nM
- GI50 (MDA-MB-231): > 38000 nM
- GI50 (HT-29 [2]): 34000 nM
- GI50 (A498): 34000 nM
- GI50 (PC-3): > 38000 nM
- LC99 (BE): >100 µM
- k cat [3]: 30 s⁻¹
- LC99 (HT-29 [4]): >100 µM

SMILES: COC1=CC(=O)c2c(cc(COP(=O)(N(C)CCBr)N(C)CCBr)n2C)C1=O
- GI50 (A549): 1700 nM
- GI50 (MIA PaCa-2): 8 nM
- Selectivity [1]: 6
- GI50 (UMUC3): 17 nM
- GI50 (MDA-MB-231): 840 nM
- GI50 (HT-29 [2]): 200 nM
- GI50 (A498): 2300 nM
- GI50 (PC-3): 940 nM
- LC99 (BE): 2 µM
- k cat [3]: 1.28 s⁻¹
- LC99 (HT-29 [4]): 0.35 µM

SMILES: COC1=CC(=O)c2c(cc(CO)n2C)C1=O
- k cat [3]: 77 s⁻¹

SMILES: COC1=CC(=O)c2c(cc(COP(N)(=O)N3CCOCC3)n2C)C1=O (stereo unspecified)
- GI50 (A549): 45000 nM
- GI50 (MIA PaCa-2): 10000 nM
- GI50 (UMUC3): 10000 nM
- GI50 (MDA-MB-231): 13000 nM
- GI50 (HT-29 [2]): 15000 nM
- GI50 (A498): 12000 nM
- GI50 (PC-3): 14000 nM
- LC99 (BE): >100 µM
- k cat [3]: 4.9 s⁻¹
- LC99 (HT-29 [4]): >100 µM

SMILES: COC1=CC(=O)c2c(c(COP(N)(=O)N3CCOCC3)cn2C)C1=O (stereo unspecified)
- GI50 (A549): 12000 nM
- GI50 (MIA PaCa-2): 9800 nM
- GI50 (UMUC3): 8200 nM
- GI50 (MDA-MB-231): 9300 nM
- GI50 (HT-29 [2]): 7700 nM
- GI50 (A498): 1200 nM
- GI50 (PC-3): 15000 nM
- LC99 (BE): >100 µM
- LC99 (HT-29 [4]): >100 µM
